Source: PMC9844543 (Nano letters, 2022)

Test: Critical gelation concentration by vial inversion after addition of PBS
Assay type: physicochemical
Method in brief: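 Self-assembling collagen-binding peptide amphiphile filaments were dissolved in water. They were either left unsprayed, sprayed with an atomizer, or emitted from a jet nebulizer as a respirable aerosol. PBS was then added to give 1× PBS, and gelation was judged by vial inversion.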

With LRELHLNNN [CBDA] the “critical gelation concentration (CGC)” value (after spraying with an atomizer) was 1 mM and the “critical gelation concentration (CGC)” value (filaments in water, PBS added to final 1× PBS, not sprayed) was ~ 1 mM.
